Our source for the Activity and Caspase induction values is ChEMBL document CHEMBL1144352, “Effects of flavonoids on cell proliferation and caspase activation in a human colonic cell line HT29: an SAR study” (2005).

Format in all cases: functional
For assay [1], the system named is HT-29. Briefly: Antiproliferative effect against human colonic cell line (HT-29) after 24 hr at a concentration of 50 uM. The method, boiled down:
(§1)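 HT-29 cells plated at 15 000/well in DMEM with 5% fetal calf serum for 24 h, then medium replaced with fresh medium containing compound at 50 µM plus 200 µM sodium ascorbate. After incubation, neutral red (50 µg/mL) uptake for 2 h, formaldehyde/CaCl2 fixation, ethanol:acetic acid extraction, OD 550 nm. Result as % of control cells, mean ± SD, n > 18 wells, ≥4 experiments.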

In assay [2] the test system is HT-29. Briefly: Antiproliferative effect against human colonic cell line (HT-29) after 6 hr at a concentration of 50 uM. An outline of the steps: as §1
Assay [3] concerns HT-29. Briefly: Caspase 3/7 activity is expressed as ratio of caspase activation in treated human colonic cell line (HT-29) to that of untreated control cells after 5 hr. The method, boiled down:
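Caspase 3/7 measured with ApopOne kit. HT-29 cells were seeded at 15 000/well and exposed to test molecule for 5 h. Reagent containing caspase substrate and lysis buffer was then added, followed by 45 min at 37 °C. Fluorescence read at excitation 485 nm and emission 538 nm. Reported as ratio of treated to untreated control, mean of duplicate wells on one plate.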

Take `COc1ccc(-c2cc(=O)c3c(OC)c(OC)c(OC)cc3o2)cc1O`: the values for the Activity in assay [1] and in assay [2] were 102.1 and 95.4, respectively.
Consider `CC(C)=CCc1c(O)cc(O)c2c(=O)c(O)c(-c3ccc(O)cc3)oc12`, for which the Activity in assay [1] is 71.1; in assay [2], 78.8. Besides, in assay [3], the Caspase induction is recorded as 2.7.
Turning to `COc1ccc(-c2oc3cc(O)cc(O)c3c(=O)c2OC)cc1OC`, the Activity in assay [1] was determined as 74.2; in assay [2] it was 87.9. In addition, the Caspase induction in assay [3] is on record as 1.1.
As for `CC(C)=CCOc1cc(O)cc2oc(-c3ccccc3)cc(=O)c12`, the values for the Activity in assay [1] and in assay [2] were 19.4 and 17, respectively. For the same molecule, the Caspase induction in assay [3] amounted to 1.4.
With `O=C1C[C@@H](c2ccc(O)cc2)Oc2cc(O)cc(O)c21` [NARINGENIN], the values for the Activity in assay [1] and in assay [2] were 94.8 and 102.2, respectively.
As for `C=CC(C)(C)c1c(O)cc(O)c2c(=O)cc(-c3ccccc3)oc12`, the Activity in assay [1] turned out to be 57.7; in assay [2] it was 76.7. Besides, the Caspase induction in assay [3] was found to be 1.1.
As for `O=C(/C=C/c1ccc(O)cc1)c1c(O)cc(O)cc1O` [4,2',4',6'-TETRAHYDROXYCHALCONE], the Activity in assay [1] is reported as 94.1; in assay [2] it was 102.
On to `C=CC(C)(C)c1c(O)cc(O)c2c(=O)c(O)c(-c3ccccc3)oc12`, for which the results for the Activity in assay [1] and in assay [2] were 63 and 76.7, respectively. Also, in assay [3], the Caspase induction is reported as 1.1.
The like results for `C=CC(C)(C)c1cc(C(=O)/C=C/c2ccccc2)c(O)cc1O` were, in that order, 15.6, 35.4 and 7.3.
The like results for `COc1ccc(-c2oc3cc(O)cc(O)c3c(=O)c2O)cc1` [KAEMPFERIDE] were, in that order, 84.7, 99.77 and 1.
The corresponding values for `CC(C)=CCC/C(C)=C/COc1cc(O)c2c(=O)cc(-c3ccccc3)oc2c1` are 84.3, 90.4 and 1.2.
`COc1cc(OC)c(-c2oc3cc(O)cc(O)c3c(=O)c2OC)cc1OC`: the Activity in assay [1] turned out to be 92.5; in assay [2] it was 90.
Consider `O=c1c(O)c(-c2ccc(O)c(O)c2)oc2cc(O)cc(O)c12` [QUERCETIN], for which the Activity in assay [1] is 51.3; in assay [2] it was 61.4. Also, the Caspase induction in assay [3] was 1.
For the molecule `C=CC(C)(C)c1c(O)cc2oc(-c3ccccc3)cc(=O)c2c1O`, the figures for the Activity in assay [1] and in assay [2] were 79.1 and 90.4, respectively.
On to `C=CC(C)(C)c1c(O)cc(O)c2c(=O)c(OC)c(-c3ccccc3)oc12`, for which the Activity in assay [1] is reported as 79.4; in assay [2], 79.3. In assay [3], the Caspase induction was 1.3.
Regarding `C=CC(C)(CCC=C(C)C)c1c(O)cc(O)c2c(=O)cc(-c3ccccc3)oc12` (configuration not stated), the Activity in assay [1] was 28.1; in assay [2], 28.4. Besides, the Caspase induction in assay [3] amounted to 8.9.
As for `CC(C)=CCC/C(C)=C/Cc1c(O)cc2oc(-c3ccccc3)cc(=O)c2c1O`, the Activity was found to be 53.9 in assay [1] and 58.2 in assay [2]. Also, the Caspase induction in assay [3] is 1.9.
For `CC(C)=CCc1c(O)cc2oc(-c3ccccc3)cc(=O)c2c1O`, the Activity in assay [1] and in assay [2] was 87.9 in each case.
`O=c1cc(-c2ccccc2)oc2cc(O)c(Cc3ccccc3)c(O)c12`: the Activity in assay [1] is listed as 57.6; in assay [2] it was 65.3.
For `C=CC(C)(C)c1c(O)cc(O)c2c(=O)c(OC)c(-c3ccc(OC)c(OC)c3)oc12`, the Activity in assay [1] stood at 4.7; in assay [2] it was 8.5. Besides, the Caspase induction in assay [3] was 5.2.
`COc1ccc(-c2oc3cc(O)cc(O)c3c(=O)c2OC)c(OC)c1OC`: the Activity in assay [1] worked out at 91.5; in assay [2], 89.7.
Take `O=c1cc(-c2ccccc2)oc2c(Cc3ccccc3)c(O)cc(O)c12`: the Activity is reported as 97.4 in assay [1] and 103.2 in assay [2].
For `C=CC(C)(C)c1c(O)cc(O)c2c(=O)c(OC)c(-c3ccc(OC)cc3)oc12`, the Activity was 20.1 in assay [1] and 34.5 in assay [2]. Further, the Caspase induction in assay [3] is 8.1.
For `COc1cc2oc(-c3ccccc3)cc(=O)c2c(O)c1C`, the Activity in assay [1] is 83.8; in assay [2] it was 92.2.
Turning to `CC(C)=CCc1c(O)cc(O)c2c(=O)c(O)c(-c3ccc(O)c(O)c3)oc12`, the Activity in assay [1] was 67; in assay [2] it was 68. Besides, the Caspase induction in assay [3] came out at 1.9.
Regarding `O=c1c(O)c(-c2ccc(O)cc2)oc2cc(O)cc(O)c12` [KAEMPFEROL], the Activity in assay [1] is reported as 89.6; in assay [2], 92. The Caspase induction in assay [3] is 1.8.
As for `COc1ccc(C(=O)/C=C(\O)c2ccc(O)cc2O)cc1`, the Activity stood at 96.6 in assay [1] and 96.2 in assay [2].
On to `Cc1c(O)cc2oc(-c3ccccc3)cc(=O)c2c1O`, for which the Activity worked out at 101 in assay [1] and 104 in assay [2].
As for `C=CC(C)(CC/C=C(\C)CCC=C(C)C)c1c(O)cc(O)c2c(=O)cc(-c3ccccc3)oc12` (configuration not stated), the figures for the Activity in assay [1] and in assay [2] were 24.5 and 43.3, respectively. Moreover, in assay [3], the Caspase induction amounted to 6.9.
The corresponding values for `CC(C)=CCc1c(O)c(O)c2oc(-c3ccccc3)cc(=O)c2c1O` are 71.7, 67.4 and 1.6.
`C=CC(C)(C)c1c(O)cc(O)c2c(=O)c(O)c(-c3ccc(OC)cc3)oc12`: the Activity in assay [1] is recorded as 42.1; in assay [2], 56.4.
The like results for `CC(C)=CCc1c(O)cc(O)c2c(=O)cc(-c3ccc(O)cc3)oc12` were, in that order, 56.2 and 76.9.
On to `CC(C)=CCC/C(C)=C/CC/C(C)=C/COc1cc(O)c2c(=O)cc(-c3ccccc3)oc2c1`, for which the Activity came to 83.3 in assay [1] and 87.8 in assay [2].
Take `O=c1cc(-c2ccccc2)oc2cc(O)cc(O)c12` [CHRYSIN]: the Activity worked out at 62.8 in assay [1] and 86.6 in assay [2]. Also, the Caspase induction in assay [3] is on record as 0.8.
On to `O=c1cc(-c2ccccc2)oc2cc(OCc3ccccc3)cc(O)c12`, for which the Activity in assay [1] is 87.1; in assay [2] it was 96.6.
For `COc1ccc(-c2oc3cc(O)cc(O)c3c(=O)c2OC)cc1` [ERMANIN], the figures for the Activity in assay [1] and in assay [2] were 77.1 and 92, respectively. Besides, the Caspase induction in assay [3] was found to be 1.2.
Consider `COc1cc(-c2oc3cc(O)cc(O)c3c(=O)c2OC)cc(OC)c1OC`, for which the Activity in assay [1] is reported as 101.8; in assay [2], 101.9.
With `CC(C)=CCC/C(C)=C/Cc1c(O)cc(O)c2c(=O)cc(-c3ccccc3)oc12`, the Activity in assay [1] was determined as 7.6; in assay [2], 18. Besides, the Caspase induction in assay [3] is given as 9.
On to `COc1c(-c2ccccc2)oc2c(O)c(O)c(CC=C(C)C)c(O)c2c1=O`, for which the figures for the Activity in assay [1] and in assay [2] were 71.8 and 59.8, respectively. In addition, the Caspase induction in assay [3] is on record as 3.5.
Take `COc1cc(O)cc2oc(-c3ccccc3)cc(=O)c12`: the Activity was 107.6 in assay [1] and 104.7 in assay [2].
The like results for `COc1cc(-c2cc(=O)c3c(OC)c(OC)c(OC)cc3o2)cc(OC)c1OC` were, in that order, 100.7 and 94.2.
For the molecule `CC(C)=CCc1c(O)cc(O)c2c(=O)cc(-c3ccccc3)oc12`, the Activity came to 75.5 in assay [1] and 86.3 in assay [2]. Further, the Caspase induction in assay [3] is recorded as 0.9.
